Consider ten molecules from ChEMBL document CHEMBL4834407, “Antiplasmodial Oleanane Triterpenoids from Terminalia albida Root Bark” (J Nat Prod, 2021).

For one series, the system named is Candida albicans. Kind of series: Antifungal activity against Candida albicans ATCC59630. Format: functional, organism-based. The procedure, abridged: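 C. albicans panel with flucytosine as reference drug; IC50 reported in µM.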
The test system of the next series is Plasmodium falciparum. Kind of series: Antiplasmodial activity against chloroquine-resistant Plasmodium falciparum K1 measured after 72 hrs by lactate dehydrogenase assay. In kind it is functional, organism-based. Particulars: K1, 72 h. The procedure, abridged:
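In vitro lactate dehydrogenase read-out on the chloroquine-resistant P. falciparum K1 strain; chloroquine was the reference drug.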

A further series has as its system Staphylococcus aureus. The series can be described thus: Antibacterial activity against Staphylococcus aureus ATCC6538. Format: functional, organism-based. Put shortly:
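S. aureus panel with doxycycline as reference drug; IC50 reported in µM.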

Series [1] can be described thus: Selectivity index, ratio of CC50 for cytotoxicity against human MRC5 cells to IC50 for antiplasmodial activity against chloroquine-resistant plasmodium falciparum K1. In kind it is toxicity, cell-based. Particulars: read-out: Ratio CC50/IC50. Put shortly: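 Ratio of the MRC-5 value (human foetal lung fibroblasts, tamoxifen as cytotoxicity control) to the P. falciparum K1 value (lactate dehydrogenase assay, chloroquine control).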

The nature of series [2]: Cytotoxicity against human MRC5 cells measured after 7 days by MTT assay. To be noted: time 7 day. In kind it is cell-based. Put shortly: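 MRC-5 human foetal lung fibroblasts; tamoxifen as positive control; IC50 reported in µM.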

A word on the IC50: it is the point on the concentration scale where inhibition reaches its midpoint. One may read the CC50 as the concentration at which the toxic effect on the cells reaches its halfway point. Read a low CC50 as greater toxicity to the cells. Take `CC1(C)CC[C@]2(C(=O)O[C@@H]3O[C@H](CO)[C@@H](O)[C@H](O)[C@H]3O)CC[C@]3(C)C(=CC(=O)[C@@H]4[C@@]5(C)C[C@@H](O)[C@H](O)[C@@](C)(CO)[C@@H]5CC[C@]43C)[C@@H]2[C@@H]1O`: the values for the half-inhibitory concentration (IC50) in the series on Candida albicans, in the series with Plasmodium falciparum and in the series with Staphylococcus aureus were greater than 64 µM, 13.9 µM and greater than 64 µM, respectively. Further, the selectivity ratio in series [1] was greater than 4.6. The molecule further yielded a cytotoxic concentration (CC50) at 168 h in series [2] greater than 64 µM.

`CC1(C)CC[C@]2(C(=O)O)CC[C@]3(C)C(=CC(=O)[C@@H]4[C@@]5(C)C[C@@H](O)[C@H](O)[C@](C)(CO)[C@@H]5CC[C@]43C)[C@@H]2[C@@H]1O`: the IC50 was greater than 64 µM in the series on Candida albicans, 6.1 µM in the series on Plasmodium falciparum and greater than 64 µM with Staphylococcus aureus. The selectivity ratio in series [1] is greater than 10.5. The same molecule gave a CC50 at 168 h in series [2] greater than 64 µM.

Take `Nc1nc(=O)[nH]cc1F` [FLUCYTOSINE]: half-maximal inhibition in the series with Candida albicans (IC50) required 0.7 µM.

Take `C[C@H]1c2cccc(O)c2C(=O)C2=C(O)[C@]3(O)C(=O)C(C(N)=O)=C(O)[C@@H](N(C)C)[C@@H]3[C@@H](O)[C@@H]21` [DOXYCYCLINE]: in the series with Staphylococcus aureus, the IC50 amounted to 0.28 µM.

With `C[C@]1(CO)CC[C@]2(C(=O)O)CC[C@]3(C)C(=CC[C@@H]4[C@@]5(C)C[C@@H](O)[C@H](O)[C@@](C)(CO)[C@@H]5CC[C@]43C)[C@@H]2C1`, the concentration for half-maximal inhibition (IC50) in the series on Candida albicans is greater than 64 µM; in the series on Plasmodium falciparum, 48.9 µM; in the series with Staphylococcus aureus, greater than 64 µM. Further, the selectivity ratio in series [1] was greater than 1.31. Also, in series [2], the CC50 at 168 h is greater than 64 µM.

With `CC1(C)CC[C@]2(C(=O)O[C@@H]3O[C@H](CO)[C@@H](O)[C@H](O)[C@H]3O)CC[C@]3(C)C(=CC(=O)[C@@H]4[C@@]5(C)C[C@@H](O)[C@H](O)[C@@](C)(CO)[C@@H]5CC[C@]43C)[C@@H]2[C@H]1O`, the half-inhibitory concentration (IC50) with Candida albicans was greater than 64 µM; in the series on Plasmodium falciparum, 11.3 µM; in the series on Staphylococcus aureus it was greater than 64 µM. In series [1], the selectivity ratio is greater than 5.7. In series [2], this molecule returned a cytotoxic concentration (CC50) at 168 h greater than 64 µM.

Turning to `CC1(C)C=C2C3=CC(=O)[C@@H]4[C@@]5(C)C[C@@H](O)[C@H](O)[C@@](C)(CO)[C@@H]5CC[C@@]4(C)[C@]3(C)CC[C@@]2(C(=O)O)CC1`, the IC50 in the series with Candida albicans is greater than 64 µM; with Plasmodium falciparum, 6.9 µM; with Staphylococcus aureus, greater than 64 µM. The selectivity ratio in series [1] was greater than 9.27. In series [2], this molecule yielded a CC50 at 168 h greater than 64 µM.

As for `CC1(C)CC[C@]2(C(=O)O)CC[C@]3(C)C(=CC(=O)[C@@H]4[C@@]5(C)C[C@@H](O)[C@H](O)[C@](C)(CO)[C@@H]5CC[C@]43C)[C@@H]2[C@H]1O`, the figures for the half-inhibitory concentration (IC50) in the series on Candida albicans, with Plasmodium falciparum and in the series on Staphylococcus aureus were greater than 64 µM, 6.1 µM and greater than 64 µM, respectively. Also, in series [1], the selectivity ratio was greater than 10.5. The molecule also displayed a CC50 at 168 h in series [2] greater than 64 µM.

Regarding `CC1(C)CC[C@]2(C(=O)O)CC[C@]3(C)C(=CC(=O)[C@@H]4[C@@]5(C)C[C@@H](O)[C@H](O)[C@@](C)(CO)[C@@H]5CC[C@]43C)[C@@H]2[C@H]1O`, the values for the IC50 with Candida albicans, with Plasmodium falciparum and with Staphylococcus aureus were greater than 64 µM, 10.1 µM and greater than 64 µM, respectively. In addition, the selectivity ratio in series [1] was greater than 6.3. In series [2], this molecule registered a CC50 at 168 h greater than 64 µM.

Turning to `CC1(C)CC[C@]2(C(=O)O[C@@H]3O[C@H](CO)[C@@H](O)[C@H](O)[C@H]3O)CC[C@]3(C)C(=CC(=O)[C@@H]4[C@@]5(C)C[C@@H](O)[C@H](O)[C@](C)(CO)[C@@H]5CC[C@]43C)[C@@H]2[C@H]1O`, the results for the 50% inhibitory concentration (IC50) with Candida albicans, with Plasmodium falciparum and in the series on Staphylococcus aureus were greater than 64 µM, 9.1 µM and greater than 64 µM, respectively. Moreover, the selectivity ratio in series [1] is greater than 7. In addition, the half-maximal cytotoxic concentration (CC50) at 168 h in series [2] is greater than 64 µM.
